# Tests used:
# TAK1 = target: T1, TAK1 (Homo sapiens, UniProt O43318); test: TAK1 ADP-Glo kinase assay; assay type: biochemical; conditions: for TAK1 kinase inhibition: compound 500 nM
# T1 sequence (O43318 1-303 limits assumed): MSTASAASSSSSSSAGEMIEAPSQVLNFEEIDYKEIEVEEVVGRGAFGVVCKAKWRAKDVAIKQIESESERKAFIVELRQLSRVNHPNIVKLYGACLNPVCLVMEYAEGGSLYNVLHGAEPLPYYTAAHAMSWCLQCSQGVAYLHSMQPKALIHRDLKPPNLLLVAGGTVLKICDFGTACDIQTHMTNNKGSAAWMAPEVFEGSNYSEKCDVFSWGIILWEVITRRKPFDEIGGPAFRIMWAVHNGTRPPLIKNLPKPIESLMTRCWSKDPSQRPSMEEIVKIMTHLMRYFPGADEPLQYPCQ
# Outline: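 Tiered TAK1 screen using the ADP-Glo kinase assay. Test compounds were first tested at 500 nM. Those exceeding 50% enzyme inhibition were retested at 100 nM, then at 20 nM. Values are means of triplicates with SD.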
# MPC-11 cells = test: Cell viability assay; assay type: cell-based, murine; conditions: compound 200 nM
# Outline: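 MPC-11 cells were grown in DMEM with 10% FBS at 37 °C under 5% CO2 and kept below 10 passages. Cells were seeded at 4–5 × 10^3 per well, left 24 h, then exposed to test compound (screened at 1 and 0.2 μM) for 72 h. CellTiter-Blue was added for 3 h and fluorescence read at 560/590 nm. Runs were in triplicate, normalised to DMSO-treated cells.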
# [1] = system: phosphorylated TAK1 (S412); test: pTAK1; assay type: cell-based, murine; conditions: MPC-11 cells, 0.1 or 0.5 μM, 48 h, western blot
# Outline: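 MPC-11 cells were seeded at 0.5–1 × 10^6, left 24 h, then treated with test compound at 0.1 or 0.5 μM or DMSO for 48 h. Cells were lysed in RIPA (pH 7.4) with protease inhibitors and 1 mM PMSF, and protein was measured by BCA. Lysates were run on 10% SDS-PAGE and blotted to PVDF. Blots were probed overnight at 4 °C for pTAK1, TAK1 and β-actin, then with HRP secondaries for 2 h at 24 °C. Detection was by chemiluminescence, with bands quantified relative to actin.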
# kinase anti-targets = test: KinomeScan profiling, kinase anti-targets; assay type: binding; conditions: Eurofins KinomeScan; KIT, ZAP70, JAK2, RET, KDR, PDGFR, FGFR, EGFR, BRAF, AKT, AURKA or B
# PKAC alpha = PKAC alpha (Homo sapiens, UniProt P17612); test: KinomeScan PKAC alpha; assay type: binding; conditions: in words
SMILES,TAK1 kinase inhibition (TAK1),other results
"C[C@@H]1CN(c2ccc3ncc(-c4ccc(C(F)(F)F)cc4)n3n2)C[C@H](C)O1 [Compound 7, (2S,6R)-2,6-Dimethyl-4-(3-(4-(trifluoromethyl)phenyl)imidazo[1,2-b]pyridazin-6-yl)morpholine]",moderate kinase inhibition,–
"C[C@@H]1CN(c2ccc3ncc(-c4ccc(F)cc4)n3n2)C[C@H](C)O1 [Compound 9, (2S,6R)-4-(3-(4-Fluorophenyl)imidazo[1,2-b]pyridazin-6-yl)-2,6-dimethylmorpholine]",moderate kinase inhibition,–
"Cc1n[nH]c2ccc(-c3cnc4ccc(N5CCO[C@@H](C)C5)nn34)cc12 [Compound 33, (S)-2-Methyl-4-(3-(3-methyl-1H-indazol-5-yl)imidazo[1,2-b]pyridazin-6-yl)morpholine]",–,inhibition of MPC-11 (MPC-11 cells): inactive
"C[C@@H]1CN(c2ccc3ncc(-c4ccc(C#N)cc4)n3n2)C[C@H](C)O1 [Compound 6, 4-(6-((2S,6R)-2,6-Dimethylmorpholino)imidazo[1,2-b]pyridazin-3-yl)benzonitrile]",moderate kinase inhibition,–
"C[C@@H]1CN(c2ccc3ncc(-c4ccc5cn[nH]c5c4)n3n2)C[C@H](C)O1 [Compound 21, (2S,6R)-4-(3-(1H-Indazol-6-yl)imidazo[1,2-b]pyridazin-6-yl)-2,6-dimethylmorpholine]",–,"inhibition at 0.5 µM (TAK1; read-out: TAK1 kinase inhibition, compound 500 nM): < 50%"
"C[C@@H]1CN(c2ccc3ncc(-c4ccc(C(N)=O)cc4)n3n2)C[C@H](C)O1 [Compound 12, 4-(6-((2S,6R)-2,6-Dimethylmorpholino)imidazo[1,2-b]pyridazin-3-yl)benzamide]",–,inhibition of TAK1 (TAK1; compound 100 nM): decrease in TAK1 kinase inhibition compared to the previous screening
"C[C@@H]1CN(c2ccc3ncc(-c4cccc(S(C)(=O)=O)c4)n3n2)C[C@H](C)O1 [Compound 8, (2S,6R)-2,6-Dimethyl-4-(3-(3-(methylsulfonyl)phenyl)imidazo[1,2-b]pyridazin-6-yl)morpholine]",moderate kinase inhibition,–
"CCCn1/c(=N/C(=O)c2cccc(C(N)=O)c2)[nH]c2ccccc21 [Takinib, reference compound]",–,levels of phosphorylated TAK1 (S412) compared to DMSO control [1]: did not show a significant difference
"C[C@@H]1CN(c2ccc3ncc(-c4ccc5[nH]nc(C6CC6)c5c4)n3n2)C[C@H](C)O1 [Compound 26, (2S,6R)-4-(3-(3-Cyclopropyl-1H-indazol-5-yl)imidazo[1,2-b]pyridazin-6-yl)-2,6-dimethylmorpholine]",–,levels of phosphorylated TAK1 (S412) compared to DMSO control [1]: successful in reducing levels of phosphorylated TAK1 (S412); inhibition of kinase anti-targets (kinase anti-targets): minimal inhibition; affinity for PKAC alpha (PKAC alpha): low affinity
"Cc1n[nH]c2ccc(-c3cnc4ccc(N5C[C@@H](C)O[C@@H](C)C5)nn34)cc12 [Compound 3, (2S,6R)-2,6-Dimethyl-4-(3-(3-methyl-1H-indazol-5-yl)imidazo[1,2-b]pyridazin-6-yl)morpholine]",–,levels of phosphorylated TAK1 (S412) compared to DMSO control [1]: successful in reducing levels of phosphorylated TAK1 (S412)
"C[C@@H]1CN(c2ccc3ncc(-c4ccccc4)n3n2)C[C@H](C)O1 [Compound 5, (2S,6R)-2,6-Dimethyl-4-(3-phenylimidazo[1,2-b]pyridazin-6-yl)morpholine]",negligible kinase inhibition,–

# Further lines, with some results ahead:
TAK1 kinase inhibition (TAK1),SMILES,other results
negligible kinase inhibition,"C[C@@H]1CN(c2ccc3ncc(-c4cccc(C#N)c4)n3n2)C[C@H](C)O1 [Compound 19, 3-(6-((2S,6R)-2,6-Dimethylmorpholino)imidazo[1,2-b]pyridazin-3-yl)benzonitrile]",–
negligible kinase inhibition,"C[C@@H]1CN(c2ccc3ncc(-c4ccc(OC(F)(F)F)cc4)n3n2)C[C@H](C)O1 [Compound 11, (2S,6R)-2,6-Dimethyl-4-(3-(4-(trifluoromethoxy)phenyl)imidazo[1,2-b]pyridazin-6-yl)morpholine]",–
moderate kinase inhibition,"C[C@@H]1CN(c2ccc3ncc(-c4ccncc4)n3n2)C[C@H](C)O1 [Compound 17, (2S,6R)-2,6-Dimethyl-4-(3-(pyridin-4-yl)imidazo[1,2-b]pyridazin-6-yl)morpholine]",–
moderate kinase inhibition,"C[C@@H]1CN(c2ccc3ncc(-c4ccc(CC#N)cc4)n3n2)C[C@H](C)O1 [Compound 14, 2-(4-(6-((2S,6R)-2,6-Dimethylmorpholino)imidazo[1,2-b]pyridazin-3-yl)phenyl)acetonitrile]",–
moderate kinase inhibition,"C[C@@H]1CN(c2ccc3ncc(-c4ccc(F)c(C#N)c4)n3n2)C[C@H](C)O1 [Compound 16, 5-(6-((2S,6R)-2,6-Dimethylmorpholino)imidazo[1,2-b]pyridazin-3-yl)-2-fluorobenzonitrile]",–
negligible kinase inhibition,"C[C@@H]1CN(c2ccc3ncc(-c4cccnc4)n3n2)C[C@H](C)O1 [Compound 18, (2S,6R)-2,6-Dimethyl-4-(3-(pyridin-3-yl)imidazo[1,2-b]pyridazin-6-yl)morpholine]",–
moderate kinase inhibition,"CNC(=O)c1ccc(-c2cnc3ccc(N4C[C@@H](C)O[C@@H](C)C4)nn23)cc1 [Compound 13, 4-(6-((2S,6R)-2,6-dimethylmorpholino)imidazo[1,2-b]pyridazin-3-yl)-N-methylbenzamide]",–

# Source: paper PMC10809330 (RSC Medicinal Chemistry, 2023)
